Measured values: ChEMBL document CHEMBL4017535 (J Med Chem, 2017)

Tests used:
[1] = biological target: Histone acetyltransferase KAT2B (Homo sapiens, UniProt Q92831); assay: Binding affinity to human PCAF (G715 to D831 residues) expressed in mammalian expression system by BROMOscan assay
[2] = Half life in po dosed dog; format: ADME, organism-based, Canis lupus familiaris; settings: in vivo
[3] = biological target: T1, Protein polybromo-1 (Homo sapiens, UniProt Q86U86); assay: Binding affinity to human PBRM1 bromodomain-2 (S178 to E291 residues) expressed in bacterial expression system by BROMOscan assay
T1 sequence (Q86U86 whole entry, the tested form may be a part): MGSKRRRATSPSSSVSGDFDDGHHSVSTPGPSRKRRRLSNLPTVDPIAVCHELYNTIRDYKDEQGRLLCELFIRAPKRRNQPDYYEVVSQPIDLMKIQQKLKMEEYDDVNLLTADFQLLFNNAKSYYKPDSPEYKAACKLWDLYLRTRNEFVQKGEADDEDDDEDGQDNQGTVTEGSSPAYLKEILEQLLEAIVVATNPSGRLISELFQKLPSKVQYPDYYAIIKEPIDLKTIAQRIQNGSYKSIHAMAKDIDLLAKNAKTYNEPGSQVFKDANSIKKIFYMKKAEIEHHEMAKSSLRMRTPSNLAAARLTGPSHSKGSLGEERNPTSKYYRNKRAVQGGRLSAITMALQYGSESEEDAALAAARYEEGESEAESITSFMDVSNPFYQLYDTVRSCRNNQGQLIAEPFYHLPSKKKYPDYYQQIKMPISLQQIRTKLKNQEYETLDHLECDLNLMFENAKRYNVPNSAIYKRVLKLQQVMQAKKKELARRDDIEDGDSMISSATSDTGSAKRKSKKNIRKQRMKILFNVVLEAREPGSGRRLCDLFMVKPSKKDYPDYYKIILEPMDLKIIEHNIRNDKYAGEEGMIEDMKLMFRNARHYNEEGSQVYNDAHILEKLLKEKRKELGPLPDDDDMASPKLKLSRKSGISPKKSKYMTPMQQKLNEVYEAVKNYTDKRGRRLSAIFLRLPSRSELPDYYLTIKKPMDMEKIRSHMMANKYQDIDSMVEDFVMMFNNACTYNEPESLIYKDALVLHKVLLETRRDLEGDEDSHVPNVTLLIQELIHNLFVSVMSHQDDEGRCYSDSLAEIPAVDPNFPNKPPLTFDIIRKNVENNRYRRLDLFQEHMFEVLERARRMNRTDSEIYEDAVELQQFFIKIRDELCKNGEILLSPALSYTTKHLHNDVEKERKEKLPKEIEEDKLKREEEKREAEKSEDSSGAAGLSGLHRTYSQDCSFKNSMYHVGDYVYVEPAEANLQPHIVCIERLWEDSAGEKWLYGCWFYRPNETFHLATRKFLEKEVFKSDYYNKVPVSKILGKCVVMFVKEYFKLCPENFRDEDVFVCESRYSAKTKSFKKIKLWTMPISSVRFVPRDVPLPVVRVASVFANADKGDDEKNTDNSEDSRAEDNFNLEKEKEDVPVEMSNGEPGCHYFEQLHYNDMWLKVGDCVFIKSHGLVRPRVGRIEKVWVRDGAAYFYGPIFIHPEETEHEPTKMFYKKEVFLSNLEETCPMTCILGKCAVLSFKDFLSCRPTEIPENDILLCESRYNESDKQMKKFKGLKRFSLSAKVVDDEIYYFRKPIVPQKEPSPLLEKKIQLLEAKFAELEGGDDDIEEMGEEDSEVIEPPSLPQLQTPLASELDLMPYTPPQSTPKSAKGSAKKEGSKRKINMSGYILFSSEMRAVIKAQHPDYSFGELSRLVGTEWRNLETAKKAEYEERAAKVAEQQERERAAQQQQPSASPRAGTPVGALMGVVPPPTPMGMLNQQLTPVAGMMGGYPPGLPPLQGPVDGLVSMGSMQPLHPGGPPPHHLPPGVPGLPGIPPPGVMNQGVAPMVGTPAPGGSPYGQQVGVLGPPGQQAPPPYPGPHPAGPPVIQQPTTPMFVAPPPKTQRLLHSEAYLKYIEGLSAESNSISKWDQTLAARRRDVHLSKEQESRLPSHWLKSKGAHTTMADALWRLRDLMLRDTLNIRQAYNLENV

[4] = Plasma clearance in iv dosed dog; format: ADME, organism-based, Canis lupus familiaris
[5] = Intrinsic clearance in rat liver microsomes at 10 uM preincubated for 5 mins followed by NADPH addition measured after 60 mins by HPLC-UV-MS analysis; format: ADME, microsome; settings: read-out: CLH (converted)
[6] = Oral bioavailability in rat at 1 mg/kg; format: ADME, organism-based; settings: in vivo
Method in brief: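 In rats, 1 mg/kg was given by both IV and PO routes. IV clearance is unbound (Cl_p,u, L/hr/kg). FaFg is taken as F/(1-Clp/Qh), using rat Qh 3.8 L/hr/kg. Unbound plasma fraction was determined in rat plasma.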

[7] = Intrinsic clearance in human hepatocytes; format: ADME, cell-based, Hepatocyte; settings: read-out: CLH (converted)
[8] = biological target: Bromodomain-containing protein 7 (Homo sapiens, UniProt Q9NPI1); assay: Binding affinity to human BRD7 (L125 to R254 residues) expressed in mammalian expression system by BROMOscan assay
[9] = biological target: Transcription initiation factor TFIID subunit 1-like (Homo sapiens, UniProt Q8IZX4); assay: Binding affinity to human TAF1L (2) (Q1523 to D1654 residues) expressed in bacterial expression system by BROMOscan assay
[10] = Intrinsic clearance in monkey liver microsomes; format: ADME, Macaca mulatta, microsome; settings: rhesus monkey, read-out: CLH (converted)
[11] = biological target: Bromodomain adjacent to zinc finger domain protein 2A (Homo sapiens, UniProt Q9UIF9); assay: Binding affinity to human BAZ2A (M1792 to L1905 residues) expressed in bacterial expression system by BROMOscan assay
[12] = biological target: Histone acetyltransferase KAT2A (Homo sapiens, UniProt Q92830); assay: Binding affinity to human GCN5L2 (E726 to K837 residues) expressed in bacterial expression system by BROMOscan assay
Chain of Histone acetyltransferase KAT2A (Q92830 whole entry, the tested form may be a part): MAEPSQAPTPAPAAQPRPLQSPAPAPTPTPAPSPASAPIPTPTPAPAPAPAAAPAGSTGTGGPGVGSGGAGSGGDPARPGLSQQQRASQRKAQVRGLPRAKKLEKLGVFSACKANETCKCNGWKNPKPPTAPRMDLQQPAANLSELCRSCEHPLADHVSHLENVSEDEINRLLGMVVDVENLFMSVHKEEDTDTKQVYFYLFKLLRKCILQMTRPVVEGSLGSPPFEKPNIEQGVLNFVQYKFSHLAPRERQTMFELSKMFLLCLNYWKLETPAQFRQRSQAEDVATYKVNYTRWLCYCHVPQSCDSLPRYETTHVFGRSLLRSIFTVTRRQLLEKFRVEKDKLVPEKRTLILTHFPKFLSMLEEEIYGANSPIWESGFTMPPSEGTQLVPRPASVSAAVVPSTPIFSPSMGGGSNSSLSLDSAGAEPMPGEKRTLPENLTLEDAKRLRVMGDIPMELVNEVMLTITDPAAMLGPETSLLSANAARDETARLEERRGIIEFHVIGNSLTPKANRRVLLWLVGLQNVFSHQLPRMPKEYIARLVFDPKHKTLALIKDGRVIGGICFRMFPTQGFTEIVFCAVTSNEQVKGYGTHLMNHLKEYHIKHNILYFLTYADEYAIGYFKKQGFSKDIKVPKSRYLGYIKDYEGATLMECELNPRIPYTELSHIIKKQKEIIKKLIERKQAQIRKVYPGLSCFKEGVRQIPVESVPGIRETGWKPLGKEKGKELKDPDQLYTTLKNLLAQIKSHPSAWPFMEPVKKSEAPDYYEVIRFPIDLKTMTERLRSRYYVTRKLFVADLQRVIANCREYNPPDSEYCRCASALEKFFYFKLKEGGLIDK

[13] = Intrinsic clearance in mouse hepatocytes; format: ADME, cell-based, Hepatocyte; settings: read-out: CLH (converted)
[14] = Plasma clearance in rat at 1 mg/kg, iv; format: ADME, organism-based
[15] = test system: Mus musculus; assay: Toxicity in NOD.SCID mouse assessed as maximum mean body weight loss at 1 mg/kg, po qd for 25 days (reference value: 9%); format: organism-based; settings: in vivo, 600 h
[16] = biological target: T2, Bromodomain-containing protein 4 (Homo sapiens, UniProt O60885); assay: Binding affinity to human N-terminal His6-tagged BRD4 BD1-BD2 (K57 to K550 residues) after 1 hr using alexa-647 conjugated probe by TR-FRET assay
[17] = test system: MX1; assay: Antiproliferative activity against human MX1 cells after 72 hrs by Cell Titer Glo assay; format: functional, cell-based; settings: MX1, 72 h
[18] = test system: Mus musculus; assay: Inhibition of LPS-induced IL-6 release in po dosed CD-1 mouse serum administered for 1 hr followed by LPS challenge measured after 2 hrs by immunoassay; format: functional, organism-based
Method in brief: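 Compound given orally to mice, followed by an LPS challenge. Plasma IL-6 and plasma compound concentration were both measured 2 hours after LPS. Inhibition was related to dose and to plasma concentration at the time of cytokine measurement. Values are mean ± SE, n=5 per group.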

[19] = biological target: Histone acetyltransferase p300 (Homo sapiens, UniProt Q09472); assay: Binding affinity to human EP300 (A1040 to G1161 residues) expressed in bacterial expression system by BROMOscan assay
[20] = test system: Mus musculus; assay: Oral absorption in mouse at 10 mg/kg; format: ADME, organism-based; settings: in vivo
Method in brief: (§1)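 Oral absorption is expressed as FaFg, calculated as F/(1-Clp/Qh). Liver blood flow (Qh) was 5.2 L/hr/kg for mouse and 3.8 L/hr/kg for rat. Mouse dosing was 3 mg/kg IV and 10 mg/kg PO; rat dosing was 1 mg/kg IV and PO.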

[21] = Permeability in MDCK cells; format: ADME, cell-based, Canis lupus familiaris; settings: dog, read-out: permeability
[22] = biological target: Bromodomain adjacent to zinc finger domain protein 2B (Homo sapiens, UniProt Q9UIF8); assay: Binding affinity to human BAZ2B (S2054 to S2168 residues) expressed in bacterial expression system by BROMOscan assay
Chain of Bromodomain adjacent to zinc finger domain protein 2B (Q9UIF8 whole entry, the tested form may be a part): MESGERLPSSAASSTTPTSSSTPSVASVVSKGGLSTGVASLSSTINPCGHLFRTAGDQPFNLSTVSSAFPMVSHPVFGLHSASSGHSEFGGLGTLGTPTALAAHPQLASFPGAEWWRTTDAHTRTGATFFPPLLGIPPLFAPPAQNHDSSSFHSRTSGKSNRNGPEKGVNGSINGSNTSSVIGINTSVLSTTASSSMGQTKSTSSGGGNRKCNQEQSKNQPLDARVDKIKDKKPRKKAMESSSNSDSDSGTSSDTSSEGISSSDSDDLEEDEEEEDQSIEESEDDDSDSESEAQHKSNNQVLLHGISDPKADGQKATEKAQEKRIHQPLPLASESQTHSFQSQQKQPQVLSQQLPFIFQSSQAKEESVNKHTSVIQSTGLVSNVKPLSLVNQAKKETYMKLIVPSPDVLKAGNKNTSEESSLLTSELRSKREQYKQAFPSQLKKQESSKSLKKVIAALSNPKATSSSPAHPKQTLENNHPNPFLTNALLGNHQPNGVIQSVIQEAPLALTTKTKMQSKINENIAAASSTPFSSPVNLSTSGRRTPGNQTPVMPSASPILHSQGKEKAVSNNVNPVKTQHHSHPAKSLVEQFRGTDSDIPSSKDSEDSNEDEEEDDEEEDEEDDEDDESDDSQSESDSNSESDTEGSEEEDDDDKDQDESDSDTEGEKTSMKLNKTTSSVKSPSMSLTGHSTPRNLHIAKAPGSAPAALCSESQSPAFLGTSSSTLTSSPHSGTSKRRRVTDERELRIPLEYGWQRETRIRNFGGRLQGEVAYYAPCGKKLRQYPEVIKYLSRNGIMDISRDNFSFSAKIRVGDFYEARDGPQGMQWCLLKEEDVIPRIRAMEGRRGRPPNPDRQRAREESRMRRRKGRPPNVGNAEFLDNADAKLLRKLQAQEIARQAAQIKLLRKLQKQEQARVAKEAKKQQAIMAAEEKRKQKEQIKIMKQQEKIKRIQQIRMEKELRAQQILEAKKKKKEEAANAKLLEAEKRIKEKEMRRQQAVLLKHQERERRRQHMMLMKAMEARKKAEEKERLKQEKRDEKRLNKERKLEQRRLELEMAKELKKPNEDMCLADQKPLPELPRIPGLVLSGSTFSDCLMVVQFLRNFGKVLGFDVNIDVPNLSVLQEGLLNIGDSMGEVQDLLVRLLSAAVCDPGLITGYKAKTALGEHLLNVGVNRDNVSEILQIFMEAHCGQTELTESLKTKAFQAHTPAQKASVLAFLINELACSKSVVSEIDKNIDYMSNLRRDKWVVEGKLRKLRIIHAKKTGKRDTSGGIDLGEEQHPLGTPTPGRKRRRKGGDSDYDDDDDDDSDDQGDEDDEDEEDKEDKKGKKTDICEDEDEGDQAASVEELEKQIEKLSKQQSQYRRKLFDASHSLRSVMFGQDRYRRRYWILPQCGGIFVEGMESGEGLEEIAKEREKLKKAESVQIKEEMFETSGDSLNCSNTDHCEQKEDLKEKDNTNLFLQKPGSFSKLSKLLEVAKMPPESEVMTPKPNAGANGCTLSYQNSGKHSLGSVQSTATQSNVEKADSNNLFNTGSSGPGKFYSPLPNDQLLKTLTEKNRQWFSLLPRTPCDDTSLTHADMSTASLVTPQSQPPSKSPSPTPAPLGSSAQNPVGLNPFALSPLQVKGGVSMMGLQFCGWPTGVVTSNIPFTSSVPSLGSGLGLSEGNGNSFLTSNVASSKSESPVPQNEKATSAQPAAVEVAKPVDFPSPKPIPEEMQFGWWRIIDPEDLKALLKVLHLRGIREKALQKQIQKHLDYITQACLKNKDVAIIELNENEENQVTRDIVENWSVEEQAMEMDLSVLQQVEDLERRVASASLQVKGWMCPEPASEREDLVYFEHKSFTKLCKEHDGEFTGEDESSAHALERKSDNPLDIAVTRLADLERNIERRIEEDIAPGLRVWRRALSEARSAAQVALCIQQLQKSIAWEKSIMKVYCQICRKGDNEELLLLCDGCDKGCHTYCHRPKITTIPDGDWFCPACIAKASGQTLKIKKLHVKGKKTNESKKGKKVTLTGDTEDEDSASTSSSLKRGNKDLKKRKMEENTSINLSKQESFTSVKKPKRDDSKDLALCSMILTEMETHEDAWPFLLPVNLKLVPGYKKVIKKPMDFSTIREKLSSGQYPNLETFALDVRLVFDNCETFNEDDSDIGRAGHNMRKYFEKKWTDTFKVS

[23] = biological target: Adenosine receptor A2b (Homo sapiens, UniProt P29275); assay: Antagonist activity at adenosine A2B receptor (unknown origin)
Chain of Adenosine receptor A2b (P29275 whole entry): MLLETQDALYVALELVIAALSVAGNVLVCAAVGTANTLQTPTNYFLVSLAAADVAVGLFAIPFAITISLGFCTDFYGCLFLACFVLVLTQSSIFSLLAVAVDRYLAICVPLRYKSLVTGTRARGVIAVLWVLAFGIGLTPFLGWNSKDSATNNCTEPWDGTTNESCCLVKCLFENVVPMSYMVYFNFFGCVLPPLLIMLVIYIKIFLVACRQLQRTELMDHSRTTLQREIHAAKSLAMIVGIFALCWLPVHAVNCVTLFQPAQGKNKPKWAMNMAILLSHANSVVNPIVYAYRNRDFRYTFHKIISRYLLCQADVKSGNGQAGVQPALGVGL

[24] = Half life in human at 1 mg, po; format: ADME; settings: in vivo
Method in brief: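 Clinical PK in subjects with cancer after a single 1 mg oral dose, n = 3. Apparent clearance was reported as PO CLp/F in L/hr.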

[25] = biological target: T2, Bromodomain-containing protein 4; assay: Inhibition of BRD4 in human H1299 cells assessed as decrease in HPV LCR-E2-EP400-mediated transcriptional repression after 24 hrs by Bright-Glo luciferase reporter gene assay; format: cell-based
[26] = Oral bioavailability in human at 1 mg; format: ADME, organism-based; settings: in vivo
Method in brief: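 Human F (%) was estimated from observed F in preclinical species. It accompanies a clinical 1 mg oral dose given to cancer patients (n = 3).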

[27] = Oral bioavailability in monkey; format: ADME, organism-based, Macaca mulatta; settings: rhesus monkey, in vivo
[28] = Intrinsic clearance in dog hepatocytes; format: ADME, cell-based, Canis lupus familiaris, Hepatocyte; settings: read-out: CLH (converted)
[29] = biological target: T1, Protein polybromo-1; assay: Binding affinity to human PBRM1 bromodamian-5 (S645 to D766 residues) expressed in bacterial expression system by BROMOscan assay
[30] = Intrinsic clearance in mouse liver microsomes; format: ADME, microsome; settings: read-out: CLH (converted)
[31] = test system: Kasumi 1; assay: Antitumor activity against gamma-irradiated human Kasumi-1 cells xenografted in NOD.SCID mouse assessed as tumor growth inhibition at 1 mg/kg, po qd for 25 days relative to control; format: functional; settings: Kasumi 1, light or radiation study, 600 h, read-out: TGI
Method in brief: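 Kasumi-1 AML xenograft in mice, with tumor growth inhibition (TGI) as the read-out. For the test agent, dosing was oral, once daily at 1 mg/kg for 25 days, with tolerability tracked as body-weight loss. For 5-azacitidine, dosing was IV, Q7d, at 8 mg/kg.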

[32] = test system: Rattus norvegicus; assay: Oral absorption in rat at 1 mg/kg; format: ADME, organism-based; settings: in vivo; method in brief: as §1

- Kd [1]: > 1000 nM
- half-life [2]: 5.8 h
- Kd [3]: > 1000 nM
- clearance [4]: 3.17 mL/min/kg
- CLint scaled at 10 µM [5]: 66.7 mL/min/kg
- bioavailability [6]: 65%
- CLint scaled [7]: 14.5 mL/min/kg
- Kd [8]: > 1000 nM
- Kd [9]: > 1000 nM
- CLint scaled [10]: 38.3 mL/min/kg
- Kd [11]: > 1000 nM
- Kd [12]: > 1000 nM
- CLint scaled [13]: 58.3 mL/min/kg
- clearance [14]: 10 mL/min/kg
- Ki [16]: 1.5 nM
- Kd [19]: 87 nM
- FaFg [20]: 0.9
- Papp [21]: 29 ×10⁻⁶ cm/s
- Kd [22]: > 1000 nM
- IC50 [23]: 2600 nM
- half-life [24]: 25.1 h
- EC50 [25]: 20 nM
- bioavailability [26]: 50%
- bioavailability [27]: 33%
- CLint scaled [28]: 35 mL/min/kg
- Kd [29]: > 1000 nM
- CLint scaled [30]: 138 mL/min/kg
- FaFg [32]: 0.77
Structure (SMILES): CCS(=O)(=O)Nc1ccc(Oc2ccc(F)cc2F)c(-c2cn(C)c(=O)c3[nH]ccc23)c1 [MIVEBRESIB]
- Activity [15]: 6%
- EC50 [17]: 13 nM
- inhibition [18]: Dose-dependent effect
- inhibition in vivo at 1 mg/kg [31]: 99%
